ChEMBL document CHEMBL1944580, “Synthesis of novel sulfonamide-1,2,4-triazoles, 1,3,4-thiadiazoles and 1,3,4-oxadiazoles, as potential antibacterial and antifungal agents. Biological evaluation and conformational analysis studies” (2012)
In brackets after ≈: the same amount, converted by molar mass.

Tested on: Staphylococcus aureus
Assay: Antibacterial activity against Staphylococcus aureus ATCC 6538 after 24 hrs by micro dilution method
Format: functional
Settings: ATCC 6538, 24 h
Procedure, shortened: (§1)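 Microdilution MIC in 96-well plates. Bacterial suspensions adjusted in sterile saline to 1.0 × 10^5 CFU/ml, giving 1.0 × 10^4 cfu per well in LB broth. Compounds tested at up to 1 mg/ml. Plates incubated 24 h. MIC taken as the lowest concentration with no visible growth under a binocular microscope. OD at 655 nm was also read against a blank and the positive control. Streptomycin and ampicillin were the positive controls.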

SMILES	MIC
CCCCn1c(Cc2cc(OC)c(OC)cc2S(=O)(=O)N(C)C)n[nH]c1=S	240 µM (≈ 99.5 µg/mL)

Tested on: Enterobacter cloacae
Assay: Antibacterial activity against Enterobacter cloacae human isolate after 24 hrs by micro dilution method
Format: functional
Settings: not given
Procedure, shortened: as §1

SMILES	MIC
CCCCn1c(Cc2cc(OC)c(OC)cc2S(=O)(=O)N(C)C)n[nH]c1=S	240 µM (≈ 99.5 µg/mL)

Tested on: Aspergillus niger
Assay: Antifungal activity against Aspergillus niger ATCC 6275 after 72 hrs by serial dilution method
Format: functional
Settings: ATCC 6275, 72 h
Procedure, shortened: (§2)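 Modified microdilution MIC. Spores were washed from malt agar cultures with sterile 0.85% saline containing 0.1% Tween 80 and adjusted to about 1.0 × 10^5 per 100 µl well in malt broth. Compounds were dissolved in DMSO (1 mg/ml). Plates incubated 72 h at 28 °C. MIC is the lowest concentration with no visible growth under a binocular microscope. Bifonazole and ketoconazole were the references.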

SMILES	MIC
CCCCn1c(Cc2cc(OC)c(OC)cc2S(=O)(=O)N(C)C)n[nH]c1=S	60 µM (≈ 24.9 µg/mL)

Tested on: Aspergillus versicolor
Assay: Antifungal activity against Aspergillus versicolor ATCC 11730 after 72 hrs by serial dilution method
Format: functional
Settings: ATCC 11730, 72 h
Procedure, shortened: as §2

SMILES	MIC
CCCCn1c(Cc2cc(OC)c(OC)cc2S(=O)(=O)N(C)C)n[nH]c1=S	240 µM (≈ 99.5 µg/mL)

Tested on: Escherichia coli
Assay: Antibacterial activity against Escherichia coli ATCC 35210 treated for 24 hrs followed by sub-cultivated for 72 hrs by micro dilution method
Format: functional
Settings: not given
Procedure, shortened: (§3)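 2 µl from each well was serially subcultured into 100 µl fresh broth per well and incubated a further 72 h. MBC is the lowest concentration with no visible growth, taken as 99.5% killing of the original inoculum. Streptomycin and ampicillin were the positive controls.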

SMILES	MBC
CCCCn1c(Cc2cc(OC)c(OC)cc2S(=O)(=O)N(C)C)n[nH]c1=S	480 µM (≈ 199 µg/mL)

Tested on: Trichoderma viride
Assay: Antifungal activity against Trichoderma viride IAM 5061 treated for 72 hrs followed by sub-cultivated for 5 days by serial dilution method
Format: functional
Settings: not given
Procedure, shortened: (§4)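 MFC obtained after the 72 h, 28 °C malt-broth microdilution (spore inoculum about 1.0 × 10^5 per well, compounds from 1 mg/ml DMSO). 2 µl was serially subcultured into 100 µl broth per well and incubated a further 5 days at 28 °C. MFC is the lowest concentration with no visible growth, taken as 99.5% killing of the original inoculum.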

SMILES	MFC
CCCCn1c(Cc2cc(OC)c(OC)cc2S(=O)(=O)N(C)C)n[nH]c1=S	120 µM (≈ 49.7 µg/mL)

Tested on: Micrococcus flavus
Assay: Antibacterial activity against Micrococcus flavus ATCC 10240 treated for 24 hrs followed by sub-cultivated for 72 hrs by micro dilution method
Format: functional
Settings: not given
Procedure, shortened: as §3

SMILES	MBC
CCCCn1c(Cc2cc(OC)c(OC)cc2S(=O)(=O)N(C)C)n[nH]c1=S	480 µM (≈ 199 µg/mL)

Tested on: Salmonella typhimurium
Assay: Antibacterial activity against Salmonella Typhimurium ATCC 13311 after 24 hrs by micro dilution method
Format: functional, Salmonella enterica subsp. enterica serovar Typhimurium
Settings: Salmonella enterica, ATCC 13311, 24 h
Procedure, shortened: as §1

SMILES	MIC
CCCCn1c(Cc2cc(OC)c(OC)cc2S(=O)(=O)N(C)C)n[nH]c1=S	240 µM (≈ 99.5 µg/mL)

Tested on: Aspergillus fumigatus
Assay: Antifungal activity against Aspergillus fumigatus human isolate treated for 72 hrs followed by sub-cultivated for 5 days by serial dilution method
Format: functional
Settings: not given
Procedure, shortened: as §4

SMILES	MFC
CCCCn1c(Cc2cc(OC)c(OC)cc2S(=O)(=O)N(C)C)n[nH]c1=S	240 µM (≈ 99.5 µg/mL)

Tested on: Aspergillus versicolor
Assay: Antifungal activity against Aspergillus versicolor ATCC 11730 treated for 72 hrs followed by sub-cultivated for 5 days by serial dilution method
Format: functional
Settings: not given
Procedure, shortened: as §4

SMILES	MFC
CCCCn1c(Cc2cc(OC)c(OC)cc2S(=O)(=O)N(C)C)n[nH]c1=S	480 µM (≈ 199 µg/mL)

Tested on: Pseudomonas aeruginosa
Assay: Antibacterial activity against Pseudomonas aeruginosa ATCC 27853 after 24 hrs by micro dilution method
Format: functional
Settings: ATCC 27853, 24 h
Procedure, shortened: as §1

SMILES	MIC
CCCCn1c(Cc2cc(OC)c(OC)cc2S(=O)(=O)N(C)C)n[nH]c1=S	480 µM (≈ 199 µg/mL)

Tested on: Micrococcus flavus
Assay: Antibacterial activity against Micrococcus flavus ATCC 10240 after 24 hrs by micro dilution method
Format: functional
Settings: ATCC 10240, 24 h
Procedure, shortened: as §1

SMILES	MIC
CCCCn1c(Cc2cc(OC)c(OC)cc2S(=O)(=O)N(C)C)n[nH]c1=S	240 µM (≈ 99.5 µg/mL)

Tested on: Listeria monocytogenes
Assay: Antibacterial activity against Listeria monocytogenes NCTC 7973 treated for 24 hrs followed by sub-cultivated for 72 hrs by micro dilution method
Format: functional
Settings: not given
Procedure, shortened: as §3

SMILES	MBC
CCCCn1c(Cc2cc(OC)c(OC)cc2S(=O)(=O)N(C)C)n[nH]c1=S	240 µM (≈ 99.5 µg/mL)

Tested on: Talaromyces funiculosus
Assay: Antifungal activity against Penicillium funiculosum ATCC 36839 after 72 hrs by serial dilution method
Format: functional
Settings: ATCC 36839, 72 h
Procedure, shortened: as §2

SMILES	MIC
CCCCn1c(Cc2cc(OC)c(OC)cc2S(=O)(=O)N(C)C)n[nH]c1=S	120 µM (≈ 49.7 µg/mL)

Tested on: Listeria monocytogenes
Assay: Antibacterial activity against Listeria monocytogenes NCTC 7973 after 24 hrs by micro dilution method
Format: functional
Settings: NCTC 7973, 24 h
Procedure, shortened: as §1

SMILES	MIC
CCCCn1c(Cc2cc(OC)c(OC)cc2S(=O)(=O)N(C)C)n[nH]c1=S	240 µM (≈ 99.5 µg/mL)

Tested on: Trichoderma viride
Assay: Antifungal activity against Trichoderma viride IAM 5061 after 72 hrs by serial dilution method
Format: functional
Settings: IAM 5061, 72 h
Procedure, shortened: as §2

SMILES	MIC
CCCCn1c(Cc2cc(OC)c(OC)cc2S(=O)(=O)N(C)C)n[nH]c1=S	60 µM (≈ 24.9 µg/mL)

Tested on: Bacillus cereus
Assay: Antibacterial activity against Bacillus cereus clinical isolate treated for 24 hrs followed by sub-cultivated for 72 hrs by micro dilution method
Format: functional
Settings: not given
Procedure, shortened: as §3

SMILES	MBC
CCCCn1c(Cc2cc(OC)c(OC)cc2S(=O)(=O)N(C)C)n[nH]c1=S	480 µM (≈ 199 µg/mL)

Tested on: Fulvia fulva
Assay: Antifungal activity against Fulvia fulva treated for 72 hrs followed by sub-cultivated for 5 days by serial dilution method
Format: functional
Settings: not given
Procedure, shortened: as §4

SMILES	MFC
CCCCn1c(Cc2cc(OC)c(OC)cc2S(=O)(=O)N(C)C)n[nH]c1=S	240 µM (≈ 99.5 µg/mL)

Tested on: Aspergillus flavus
Assay: Antifungal activity against Aspergillus flavus ATCC 9643 treated for 72 hrs followed by sub-cultivated for 5 days by serial dilution method
Format: functional
Settings: not given
Procedure, shortened: as §4

SMILES	MFC
CCCCn1c(Cc2cc(OC)c(OC)cc2S(=O)(=O)N(C)C)n[nH]c1=S	240 µM (≈ 99.5 µg/mL)

Tested on: Aspergillus niger
Assay: Antifungal activity against Aspergillus niger ATCC 6275 treated for 72 hrs followed by sub-cultivated for 5 days by serial dilution method
Format: functional
Settings: not given
Procedure, shortened: as §4

SMILES	MFC
CCCCn1c(Cc2cc(OC)c(OC)cc2S(=O)(=O)N(C)C)n[nH]c1=S	120 µM (≈ 49.7 µg/mL)

Tested on: Enterobacter cloacae
Assay: Antibacterial activity against Enterobacter cloacae human isolate treated for 24 hrs followed by sub-cultivated for 72 hrs by micro dilution method
Format: functional
Settings: not given
Procedure, shortened: as §3

SMILES	MBC
CCCCn1c(Cc2cc(OC)c(OC)cc2S(=O)(=O)N(C)C)n[nH]c1=S	240 µM (≈ 99.5 µg/mL)

Tested on: Penicillium ochrochloron
Assay: Antifungal activity against Penicillium ochrochloron ATCC 9112 after 72 hrs by serial dilution method
Format: functional
Settings: ATCC 9112, 72 h
Procedure, shortened: as §2

SMILES	MIC
CCCCn1c(Cc2cc(OC)c(OC)cc2S(=O)(=O)N(C)C)n[nH]c1=S	120 µM (≈ 49.7 µg/mL)

Tested on: Aspergillus fumigatus
Assay: Antifungal activity against Aspergillus fumigatus human isolate after 72 hrs by serial dilution method
Format: functional
Settings: not given
Procedure, shortened: as §2

SMILES	MIC
CCCCn1c(Cc2cc(OC)c(OC)cc2S(=O)(=O)N(C)C)n[nH]c1=S	120 µM (≈ 49.7 µg/mL)

Tested on: Salmonella typhimurium
Assay: Antibacterial activity against Salmonella Typhimurium ATCC 13311 treated for 24 hrs followed by sub-cultivated for 72 hrs by micro dilution method
Format: functional, Salmonella enterica subsp. enterica serovar Typhimurium
Settings: Salmonella enterica
Procedure, shortened: as §3

SMILES	MBC
CCCCn1c(Cc2cc(OC)c(OC)cc2S(=O)(=O)N(C)C)n[nH]c1=S	240 µM (≈ 99.5 µg/mL)

Tested on: Penicillium ochrochloron
Assay: Antifungal activity against Penicillium ochrochloron ATCC 9112 treated for 72 hrs followed by sub-cultivated for 5 days by serial dilution method
Format: functional
Settings: not given
Procedure, shortened: as §4

SMILES	MFC
CCCCn1c(Cc2cc(OC)c(OC)cc2S(=O)(=O)N(C)C)n[nH]c1=S	480 µM (≈ 199 µg/mL)

Tested on: Fulvia fulva
Assay: Antifungal activity against Fulvia fulva after 72 hrs by serial dilution method
Format: functional
Settings: not given
Procedure, shortened: as §2

SMILES	MIC
CCCCn1c(Cc2cc(OC)c(OC)cc2S(=O)(=O)N(C)C)n[nH]c1=S	120 µM (≈ 49.7 µg/mL)

Tested on: Talaromyces funiculosus
Assay: Antifungal activity against Penicillium funiculosum ATCC 36839 treated for 72 hrs followed by sub-cultivated for 5 days by serial dilution method
Format: functional
Settings: not given
Procedure, shortened: as §4

SMILES	MFC
CCCCn1c(Cc2cc(OC)c(OC)cc2S(=O)(=O)N(C)C)n[nH]c1=S	240 µM (≈ 99.5 µg/mL)

Tested on: Staphylococcus aureus
Assay: Antibacterial activity against Staphylococcus aureus ATCC 6538 treated for 24 hrs followed by sub-cultivated for 72 hrs by micro dilution method
Format: functional
Settings: not given
Procedure, shortened: as §3

SMILES	MBC
CCCCn1c(Cc2cc(OC)c(OC)cc2S(=O)(=O)N(C)C)n[nH]c1=S	480 µM (≈ 199 µg/mL)

Tested on: Bacillus cereus
Assay: Antibacterial activity against Bacillus cereus clinical isolate after 24 hrs by micro dilution method
Format: functional
Settings: not given
Procedure, shortened: as §1

SMILES	MIC
CCCCn1c(Cc2cc(OC)c(OC)cc2S(=O)(=O)N(C)C)n[nH]c1=S	240 µM (≈ 99.5 µg/mL)

Tested on: Pseudomonas aeruginosa
Assay: Antibacterial activity against Pseudomonas aeruginosa ATCC 27853 treated for 24 hrs followed by sub-cultivated for 72 hrs by micro dilution method
Format: functional
Settings: not given
Procedure, shortened: as §3

SMILES	MBC
CCCCn1c(Cc2cc(OC)c(OC)cc2S(=O)(=O)N(C)C)n[nH]c1=S	480 µM (≈ 199 µg/mL)

Tested on: Escherichia coli
Assay: Antibacterial activity against Escherichia coli ATCC 35210 after 24 hrs by micro dilution method
Format: functional
Settings: ATCC 35210, 24 h
Procedure, shortened: as §1

SMILES	MIC
CCCCn1c(Cc2cc(OC)c(OC)cc2S(=O)(=O)N(C)C)n[nH]c1=S	480 µM (≈ 199 µg/mL)

Tested on: Aspergillus flavus
Assay: Antifungal activity against Aspergillus flavus ATCC 9643 after 72 hrs by serial dilution method
Format: functional
Settings: ATCC 9643, 72 h
Procedure, shortened: as §2

SMILES	MIC
CCCCn1c(Cc2cc(OC)c(OC)cc2S(=O)(=O)N(C)C)n[nH]c1=S	60 µM (≈ 24.9 µg/mL)
